{"source": "ChEMBL document CHEMBL3868627", "about": "“Radical scavenging and antibacterial activity of caffemides against gram positive, gram negative and clinical drug resistance bacteria” (Bioorg Med Chem Lett, 2016)"}
{"assay": "Antioxidant activity assessed as DPPH free radical scavenging activity measured after 30 mins by spectrophotometry", "format": "functional", "procedure,_shortened": "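DPPH radical scavenging in ethanolic solution with a final DPPH concentration of 100 µM. Absorbance read at 517 nm. Percent inhibition = (A control − A test)/A control, where the control is DPPH without sample. The inhibition-versus-concentration plot gives EC50, the concentration giving a 50% drop in absorbance. Mean ± S.D. of three independent trials.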", "units": {"EC50": "µM"}}
{"compound": "CC(C)(C)c1ccc(O)c(NC(=O)/C=C/c2ccc(O)c(O)c2)c1", "EC50": 11.9}
{"compound": "O=C(/C=C/c1ccc(O)c(O)c1)Nc1ccc([N+](=O)[O-])cc1", "EC50": 7.21}
{"compound": "VITAMIN E", "EC50": 50.9}
{"compound": "CC(=O)c1cccc(NC(=O)/C=C/c2ccc(O)c(O)c2)c1", "EC50": 10.6}
{"compound": "O=C(/C=C/c1ccc(O)c(O)c1)Nc1ccccc1Sc1ccccc1", "EC50": 27}
{"compound": "O=C(/C=C/c1ccc(O)c(O)c1)Nc1ccccc1", "EC50": 52.6}
{"compound": "O=C(/C=C/c1ccc(O)c(O)c1)Nc1ccc2ccccc2c1", "EC50": 47.3}
{"compound": "O=C(O)/C=C/c1ccc(O)c(O)c1", "note": "[CAFFEIC ACID]", "EC50": 30.9}
{"compound": "Nc1ccc(NC(=O)/C=C/c2ccc(O)c(O)c2)cc1", "EC50": 36}
{"compound": "O=C(/C=C/c1ccc(O)c(O)c1)Nc1ccc(F)cc1", "EC50": 24.1}
{"compound": "Cc1cc([N+](=O)[O-])ccc1NC(=O)/C=C/c1ccc(O)c(O)c1", "EC50": 13.2}
{"compound": "O=C(/C=C/c1ccc(O)c(O)c1)NCCc1c[nH]c2ccccc12", "EC50": 58.8}
{"compound": "O=C(/C=C/c1ccc(O)c(O)c1)Nc1cc(Cl)c(O)c(Cl)c1", "EC50": 5.51}
